Assay results: publication PMC12709234 (RSC Advances, 2025)

What was measured:
[1] = tested on: MDCKII-hMDR1 cell monolayers; test: Permeability on MDCKII-hMDR1 cell monolayers; format: in vitro ADME, canine; conditions: MDCKII-hMDR1
Outline: (§1)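 MDCKII cells overexpressing human MDR1 were seeded on 96-well inserts (0.25 × 10^6 cells per mL) and grown 3 days to confluence. Monolayers were equilibrated 30 min in DPBS pH 7.4 with 1% DMSO. Test compound (10 µM) with lucifer yellow (100 µM, integrity marker) was applied apical-to-basolateral and basolateral-to-apical for 60 min at 37 °C with agitation. Both compartments, plus donor at start, were quantified by LC-MS/MS.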

[2] = tested on: P-glycoprotein (human MDR1); test: Permeability on MDCKII-hMDR1 cell monolayers; format: in vitro ADME, canine; conditions: dog, MDCK-MDR1, pH 7.4
Outline: as §1

[3] = Metabolic stability in mouse liver microsomes; format: in vitro ADME; conditions: 1 µM, scaled from in vitro clearance
Outline: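 Mouse liver microsomes were incubated in duplicate with test compound (final 1 µM, <0.1% DMSO) in 50 mM phosphate pH 7.4 at 37 °C for 1 h, with and without an NADPH regenerating system. Samples were taken at 0, 10, 20, 30, 45 and 60 min, quenched with ACN/MeOH (2:1) plus internal standard and analysed by LC-MS/MS. t1/2 came from non-linear regression; Clint was derived from it and normalized to protein. Scaling used 52.5 mg protein/g liver, 85.7 g liver/kg and LBF 131 mL min−1 kg−1.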

[4] = tested on: human tumor cell lines (Capan-1, HCT-116, LN-229, NCI-H460, DND-41, HL-60, K562, Z-138); test: Antiproliferative assays, panel of human tumor cell lines; format: cell-based
Outline: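 Cells from ATCC (DND-41 from DSMZ) were grown in medium with 10% FBS in 384-well plates. Adherent lines were plated overnight first: Capan-1 at 500 and HCT-116, NCI-H460 and LN-229 at 1500 cells/well. Suspension lines were seeded onto compound: HL-60, K-562 and Z-138 at 2500 and DND-41 at 5500 cells/well. Seven concentrations, 100–0.006 µM, from DMSO stocks, 72 h. […] At least two independent experiments.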

[5] = tested on: Bcl-2; conditions: read-out: IC50 (Bcl-2); PDB 6QGK, CHEMBL4438456; cited from earlier work

Permeability classification [1] | Papp A→B at 60 min, 10 µM [2] | Papp B→A at 60 min, 10 µM [2] | % LBF predicted in vivo hepatic clearance [3] | Efflux classification [1] | efflux ratio at 60 min, 10 µM [2] | Papp at 60 min, 10 µM [2] | IC50 ([4]; Homo sapiens, read-out: IC50 values against DND-41, HL-60, Z-138 and Capan-1) | SMILES | antiproliferative activity (in words) ([4]; all evaluated human tumor cell lines) | IC50 [5]
low to moderate | < 0.1 ×10⁻⁶ cm/s | 0.1 ×10⁻⁶ cm/s | 74 % LBF |  |  |  |  | FC(F)(F)c1cc(OCc2cc(-c3ccccc3)no2)c2ccccc2n1 [Compound 7a, 3-Phenyl-5-(((2-(trifluoromethyl)quinolin-4-yl)oxy)methyl)isoxazole] |  | 
low to moderate | 6.5 ×10⁻⁶ cm/s | 4.6 ×10⁻⁶ cm/s | 87 % LBF | low | 0.7 |  |  | FC(F)(F)c1cc(OCc2cc(-c3ccccn3)no2)c2ccccc2n1 [Compound 7b, 3-(Pyridin-2-yl)-5-(((2-(trifluoromethyl)quinolin-4-yl)oxy)methyl)isoxazole] | did not exhibit any antiproliferative effects | 
low to moderate | 1.7 ×10⁻⁶ cm/s |  | >97 % LBF |  |  |  |  | c1ccc(-c2cc(CNc3cccc4cccnc34)on2)cc1 [Compound 8a, 3-Phenyl-5-((quinolin-8-yl-azaneyl)methyl)isoxazole] |  | 
High | 17.2 ×10⁻⁶ cm/s | 27.8 ×10⁻⁶ cm/s | 96 % LBF | low | 1.6 | > 10 ×10⁻⁶ cm/s |  | c1ccc(-c2cc(CNc3cccc4cccnc34)on2)nc1 [Compound 8b, N-((3-(Pyridin-2-yl)isoxazol-5-yl)methyl)quinolin-8-amine] |  | 
Low/— | < 0.1 ×10⁻⁶ cm/s | < 0.1 ×10⁻⁶ cm/s |  |  |  |  |  | FC(F)(F)c1ccc(-c2cc(CNc3cccc4cccnc34)on2)cc1 [Compound 8c, N-((3-(4-(Trifluoromethyl)phenyl)isoxazol-5-yl)methyl)quinolin-8-amine] |  | 
Low/— | < 0.1 ×10⁻⁶ cm/s | < 0.1 ×10⁻⁶ cm/s | 51 % LBF |  |  |  |  | Clc1ccc(-c2cc(CNc3cccc4cccnc34)on2)c(Cl)c1 [Compound 8d, N-((3-(2,4-Dichlorophenyl)isoxazol-5-yl)methyl)quinolin-8-amine] |  | 
Moderate | 3.6 ×10⁻⁶ cm/s | 3.1 ×10⁻⁶ cm/s | 55 % LBF | low | 0.9 |  |  | N#Cc1ccc(-c2cc(CNc3cccc4cccnc34)on2)cc1 [Compound 8e, 4-(5-((Quinolin-8-ylamino)methyl)isoxazol-3-yl)benzonitrile] |  | 
High | 15 ×10⁻⁶ cm/s | 13.7 ×10⁻⁶ cm/s | 53 % LBF | low | 0.9 | > 10 ×10⁻⁶ cm/s | 2100 to 4700 nM | N/C(=N\O)c1ccc(-c2cc(CNc3cccc4cccnc34)on2)cc1 [Compound 8f, (Z)-N′-hydroxy-4-(5-((quinolin-8-ylamino)methyl)isoxazol-3-yl)benzimidamide] |  | 
 |  |  |  |  |  |  |  | CCCCN(CCCC)C(=O)c1cc(C)n(-c2ccccc2C(=O)N2Cc3ccccc3C[C@H]2CN)n1 [Compound J1Q, (S)-1-(2-(3-(aminomethyl)-1,2,3,4-tetrahydroisoquinoline-2-carbonyl)phenyl)-N,N-dibutyl-5-methyl-1H-pyrazole-3-carboxamide] |  | 1300 nM
